According to ChEMBL document CHEMBL4330056, “Synthesis and Cytotoxic and Antiviral Profiling of Pyrrolo- and Furo-Fused 7-Deazapurine Ribonucleosides” (J Med Chem, 2018):
The source made the active and inactive calls. The rule behind the calls is not given here.

Legend:
[1] = tested on: Hepatitis C virus; assay: Antiviral activity against Hepatitis C virus genotype 1b infected in human Huh-luc replicon cells after 3 days by luciferase assay; type: functional, organism-based, Hepacivirus hominis; conditions: subtype 1b, 72 h
[2] = Cytotoxicity against human Hep2 cells assessed as reduction in cell viability after 3 days by CellTiter-Glo assay; type: cell-based; conditions: HEp-2 cells
[3] = tested on: Hepatitis C virus; assay: Antiviral activity against Hepatitis C virus genotype 2a infected in human Huh-luc replicon cells after 3 days by luciferase assay; type: functional, organism-based, Hepacivirus hominis; conditions: subtype 2a, 72 h
[4] = tested on: BJ; assay: Antiproliferative activity against human BJ cells after 3 days by MTS assay; conditions: 72 h
[5] = tested on: MRC5; assay: Antiproliferative activity against human MRC5 cells after 3 days by MTS assay; conditions: MRC5, 72 h
[6] = tested on: A549; assay: Antiproliferative activity against human A549 cells after 3 days by MTS assay; type: functional, cell-based; conditions: A549, 72 h
[7] = tested on: CCRF-CEM; assay: Antiproliferative activity against human CCRF-CEM cells after 3 days by MTS assay; type: functional, cell-based; conditions: 72 h
[8] = Antiproliferative activity against human CEM-DNR-bulk cells after 3 days by MTS assay; conditions: 72 h
[9] = tested on: HCT-116; assay: Antiproliferative activity against human HCT116 cells after 3 days by MTS assay; type: functional, cell-based; conditions: HCT-116, 72 h
[10] = tested on: HCT-116; assay: Antiproliferative activity against p53 gene knocked out human HCT116 cells after 3 days by MTS assay; type: functional, cell-based; conditions: HCT-116, 72 h
[11] = tested on: K562; assay: Antiproliferative activity against human K562 cells after 3 days by MTS assay; type: functional, cell-based; conditions: K562, 72 h
[12] = Antiproliferative activity against human K562-TAX cells after 3 days by MTS assay; type: functional, cell-based; conditions: 72 h
[13] = tested on: U2OS; assay: Antiproliferative activity against human U2OS cells after 3 days by MTS assay; type: functional, cell-based; conditions: 72 h
[14] = tested on: HL-60; assay: Antiproliferative activity against human HL60 cells after 72 hrs by XTT assay; type: functional, cell-based; conditions: HL-60, 72 h
[15] = tested on: HepG2; assay: Antiproliferative activity against human HepG2 cells after 72 hrs by XTT assay; type: functional, cell-based; conditions: HepG2, 72 h
[16] = tested on: HeLa S3; assay: Antiproliferative activity against human HeLaS3 cells after 72 hrs by XTT assay; type: functional, cell-based; conditions: HeLa S3, 72 h
[17] = biological target: T1, Adenosine kinase (Homo sapiens, UniProt P55263); assay: Substrate activity at recombinant human ADK assessed as compound phosphorylation at 50 uM after 20 mins in presence of [3H]-adenosine by UPLC; type: ADME
[18] = biological target: T1, Adenosine kinase; assay: Inhibition of recombinant human ADK using [3H]-adenosine as substrate after 20 mins by TLC scanner-based analysis relative to control
In short: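 ADK inhibition: 50 μM adenosine substrate with 10 μM test compound and 97 ng enzyme, 20 min at 37 °C.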

[19] = tested on: Influenza A virus; assay: Antiviral activity against Influenza A virus (A/Mexico/4108/2009(H1N1)) infected in MDCK cells assessed as inhibited virus-induced cytopathic effect incubated for 2 days by XTT assay; type: functional, organism-based
[20] = tested on: Human orthopneumovirus; assay: Antiviral activity against Human respiratory syncytial virus A2 infected in Hep2 cells assessed as reduction in virus-induced cytopathic effect incubated for 4 days by CellTiter-Glo viability reagent based assay; type: functional, organism-based
[21] = tested on: Coxsackievirus B3; assay: Antiviral activity against Human coxsackie B3 Nancy infected in human HeLa cells assessed as inhibited virus-induced cytopathic effect incubated for 2 days by XTT assay; type: functional, organism-based
[22] = tested on: Human alphaherpesvirus 1; assay: Antiviral activity against human herpesvirus 1 HF infected in African green monkey Vero cells assessed as inhibited virus-induced cytopathic effect incubated for 3 days by XTT assay; type: functional, organism-based
[23] = tested on: dengue virus type 2; assay: Antiviral activity against Dengue virus 2 Thailand/16681/84 infected in African green monkey Vero cells assessed as inhibition of virus replication incubated for 3 days by fluorescence microscopy; type: functional, organism-based

T1 sequence (P55263 whole entry): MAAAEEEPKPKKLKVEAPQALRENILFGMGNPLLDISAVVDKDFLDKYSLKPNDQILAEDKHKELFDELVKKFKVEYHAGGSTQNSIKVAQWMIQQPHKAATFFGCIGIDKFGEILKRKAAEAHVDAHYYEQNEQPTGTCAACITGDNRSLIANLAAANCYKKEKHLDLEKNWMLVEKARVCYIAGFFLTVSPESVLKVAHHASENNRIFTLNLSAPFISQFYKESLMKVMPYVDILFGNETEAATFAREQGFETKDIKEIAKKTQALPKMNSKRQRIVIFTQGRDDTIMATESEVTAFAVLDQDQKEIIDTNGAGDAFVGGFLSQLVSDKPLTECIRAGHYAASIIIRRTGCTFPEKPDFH

Row | Structure (SMILES) | EC50 [1] | CC50 at 72 h [2] | EC50 [3] | IC50 [4] | IC50 [5] | IC50 [6] | IC50 [7] | IC50 [8] | IC50 [9] | IC50 [10] | IC50 [11] | IC50 [12] | IC50 [13] | IC50 [14] | IC50 [15] | IC50 [16] | Activity [17] | IC50 [18] | Activity [19] | Activity [20] | further results
1 | OC[C@H]1O[C@@H](n2c3ccoc3c3c(-c4ccco4)ncnc32)[C@H](O)[C@@H]1O | 0.17 µM | > 44.4 µM | > 44.4 µM | > 50 µM | > 50 µM | > 50 µM | 0.45 µM | > 50 µM | > 50 µM | > 50 µM | 7.03 µM | 7.01 µM | 4.21 µM | 2.55 µM | > 50 µM | > 50 µM | 34% | 3.94 µM | inactive | inactive | Activity [21]: inactive; Activity [22]: inactive; Activity [23]: inactive
2 | Nc1ncnc2c1ncn2[C@@H]1O[C@H](CO)[C@@H](O)[C@H]1O [ADENOSINE] |  |  |  |  |  |  |  |  |  |  |  |  |  |  |  |  | 73% |  |  |  | 
3 | Cn1ccc2c1c1c(N)ncnc1n2[C@@H]1O[C@H](CO)[C@@H](O)[C@H]1O | 0.46 µM | 40.9 to 44.4 µM | 0.22 µM | > 50 µM | > 50 µM | > 50 µM | 50 µM | > 50 µM | > 50 µM | > 50 µM | > 50 µM | > 50 µM | 50 µM | 2.29 µM | > 50 µM | > 50 µM | 68% | > 10 µM | inactive | inactive | Activity [21]: inactive; Activity [22]: inactive; Activity [23]: inactive
4 | Cn1ccc2c3c(-c4cc5ccccc5o4)ncnc3n([C@@H]3O[C@H](CO)[C@@H](O)[C@H]3O)c21 | 7.83 µM | 27.5 to 29.1 µM | 15.5 µM | 44.7 µM | 45.2 µM | 35.4 µM | 9.48 µM | 30.6 µM | 36.5 µM | 36.4 µM | 22.1 µM | 23 µM | 28.9 µM | > 50 µM | > 50 µM | > 50 µM | 0% | 0.47 µM | inactive | inactive | Activity [21]: inactive; Activity [22]: inactive; Activity [23]: inactive
5 | Cn1ccc2c3c(N)ncnc3n([C@@H]3O[C@H](CO)[C@@H](O)[C@H]3O)c21 | 27.3 µM | 34.6 to 44.4 µM | 33.9 µM | > 50 µM | > 50 µM | > 50 µM | > 50 µM | > 50 µM | > 50 µM | > 50 µM | > 50 µM | > 50 µM | > 50 µM | > 50 µM | > 50 µM | > 50 µM | 0% | > 10 µM | inactive | inactive | Activity [21]: inactive; Activity [22]: inactive; Activity [23]: inactive
6 | Cn1ccc2c1c1c(-c3ccco3)ncnc1n2[C@@H]1O[C@H](CO)[C@@H](O)[C@H]1O | 0.22 µM | > 44.4 µM | > 44.4 µM | > 50 µM | > 50 µM | > 50 µM | > 50 µM | > 50 µM | > 50 µM | > 50 µM | > 50 µM | > 50 µM | 7.37 µM | > 50 µM | > 50 µM | > 50 µM | 11% | 7.12 µM | inactive | inactive | Activity [21]: inactive; Activity [22]: inactive; Activity [23]: inactive
7 | CC(C)C(=O)OC[C@H]1O[C@@H](n2ccc(N)nc2=O)[C@](C)(F)[C@@H]1OC(=O)C(C)C [MERICITABINE] |  | > 44.4 µM |  |  |  |  |  |  |  |  |  |  |  |  |  |  |  |  |  |  | 
8 | Cn1ccc2c1c1c(-c3cc4ccccc4o3)ncnc1n2[C@@H]1O[C@H](CO)[C@@H](O)[C@H]1O | 1.6 µM | 26.9 to 44.4 µM | 32.5 µM | > 50 µM | > 50 µM | > 50 µM | 16.5 µM | 29.8 µM | 46.2 µM | 47.5 µM | > 50 µM | 29.3 µM | 43.9 µM | > 50 µM | > 50 µM | > 50 µM | 0% | 0.3 µM | inactive | inactive | Activity [21]: inactive; Activity [22]: inactive; Activity [23]: inactive
9 | Cn1ccc2c3c(-c4ccoc4)ncnc3n([C@@H]3O[C@H](CO)[C@@H](O)[C@H]3O)c21 | 16.5 µM | > 44.4 µM | > 44.4 µM | > 50 µM | > 50 µM | > 50 µM | > 50 µM | > 50 µM | > 50 µM | > 50 µM | > 50 µM | > 50 µM | > 50 µM | > 50 µM | > 50 µM | > 50 µM | 0% | > 10 µM | inactive | inactive | Activity [21]: inactive; Activity [22]: inactive; Activity [23]: inactive
10 | OC[C@H]1O[C@@H](n2c3ccoc3c3c(-c4cc5ccccc5o4)ncnc32)[C@H](O)[C@@H]1O | 5.34 µM | > 44.4 µM | > 44.4 µM | > 50 µM | > 50 µM | 49.3 µM | 14.1 µM | 37.1 µM | 48.8 µM | 46.5 µM | 39.6 µM | 24.3 µM | 37.8 µM | > 50 µM | 2.83 µM | > 50 µM | 58% | 0.336 µM | inactive | inactive | Activity [21]: inactive; Activity [22]: inactive; Activity [23]: inactive
